≈ marks a conversion by molar mass, not a printed value.
Columns and labels:
[1] = system: Rattus norvegicus; experiment: Effect on the spontaneous locomotor activity of rats at 0-15 min upon ip administration of the compounds at a dose of 15 mg/kg; assay type: functional; settings: route intraperitoneal
How it was run: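 Rats were dosed ip; methylcellulose served as vehicle, and treatments were assigned randomly. Thirty minutes after dosing, each rat was placed in its own circular activity chamber. Activity was counted as photocell beam interruptions and recorded at 15 and 60 min after the test started. Values are mean counts ± SEM.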

[2] = system: Rattus norvegicus; experiment: Effect on the spontaneous locomotor activity of rats at 0-15 min upon ip administration of the compounds at a dose of 1 mg/kg; assay type: functional; settings: route intraperitoneal
How it was run: (§1)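 Rats were given test agent or methylcellulose vehicle (ip or po, per line), with treatments in random order. 30 min after dosing, each rat went into an individual circular activity chamber. Locomotion was counted as photocell-beam interruptions, recorded at 15 and 60 min from test start and reported as mean counts ± SEM.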

[3] = system: Rattus norvegicus; experiment: Effect on the spontaneous locomotor activity of rats at 0-15 min upon po administration of the compounds at a dose of 30 mg/kg; assay type: functional; how it was run: as §1
[4] = Partition coefficient in octanol/water at pH 7.5 buffer.; assay type: physicochemical
[5] = Compound was tested for its water solubility at pH 7.5; assay type: physicochemical; settings: aqueous, pH 7.5, pH 7.5
How it was run: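 Solubility measured by adding excess drug to a fixed volume of 0.05 M pH 7.5 potassium phosphate buffer at ambient temperature.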

[6] = Compound was tested for its water solubility in water.; assay type: ADME; settings: read-out: S
How it was run: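 Solubility measured by adding excess drug to a fixed volume of distilled water at ambient temperature.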

[7] = system: Enterococcus faecium; experiment: The in vitro antibacterial activity as minimum inhibitory concentration against Enterococcus faecium ATCC 8043; assay type: functional
How it was run: (§2)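 Agar dilution in BHI agar. Organisms were grown overnight in BHI broth at 36 °C. Two-fold dilutions gave test concentrations from 200 to 0.005 μg/mL. Plates were inoculated with ~10^4 organisms and incubated 18 h at 36 °C. MIC was the lowest concentration with no visible growth.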

[8] = system: Escherichia coli; experiment: Median dose against Escherichia coli Juhl in mouse after peroral administration at a dose of 100xLD50 in TEST 2.; assay type: functional; settings: po
How it was run: (§3)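 CF-1 female mice (~20 g) were infected ip with 0.5 mL of an 18-h BHI broth culture diluted in 5% (w/v) hog gastric mucin to the stated multiple of LD50. The HCl salt was dissolved in distilled water and given sc or po, with the total dose split equally at 1 and 5 h post-infection. Groups of 10 mice received at least three dose levels; ten infected mice were left untreated. Deaths were recorded daily for 6 days. ED50 came from day-6 cumulative mortality using the trimmed logit method.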

[9] = system: Escherichia coli; experiment: Median dose against Escherichia coli Juhl in mouse after subcutaneous administration at a dose of 100xLD50 in TEST 1.; assay type: functional; settings: sc; how it was run: as §3
[10] = system: Escherichia coli; experiment: Median dose against Escherichia coli Juhl in mouse after subcutaneous administration at a dose of 100xLD50 in TEST 2.; assay type: functional; settings: sc; how it was run: as §3
[11] = system: Escherichia coli; experiment: The in vitro antibacterial activity as minimum inhibitory concentration against Escherichia coli DC-2; assay type: functional; how it was run: as §2
[12] = system: Escherichia coli; experiment: The in vitro antibacterial activity as minimum inhibitory concentration against Escherichia coli Juhl; assay type: functional; how it was run: as §2
[13] = system: Escherichia coli; experiment: The in vitro antibacterial activity as minimum inhibitory concentration against Escherichia coli KNK437; assay type: functional; how it was run: as §2
[14] = system: Escherichia coli; experiment: The in vitro antibacterial activity as minimum inhibitory concentration against Escherichia coli SS; assay type: functional; how it was run: as §2
[15] = system: Escherichia coli; experiment: Median dose against Escherichia coli Juhl cumulative mortalities in mouse after peroral administration at a dose of 100xLD50 in TEST 1.; assay type: functional; settings: po
How it was run: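 Female CF-1 mice (~20 g) were challenged ip with 0.5 mL of 18-h BHI culture diluted in 5% hog gastric mucin to 100× LD50 (LD50 by Reed–Muench). Oral doses in distilled water were split equally at 1 and 5 h post-infection, with ≥3 dose levels and 10 mice each, plus untreated controls. ED50 was derived from day-6 cumulative mortality by trimmed logit.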

[16] = system: Klebsiella aerogenes; experiment: The in vitro antibacterial activity as minimum inhibitory concentration against Enterobacter aerogenes ATCC 13048; assay type: functional; how it was run: as §2
[17] = system: Klebsiella pneumoniae; experiment: The in vitro antibacterial activity as minimum inhibitory concentration against Klebsiella pneumoniae ATCC 8045; assay type: functional; how it was run: as §2
[18] = system: Micrococcus luteus; experiment: The in vitro antibacterial activity as minimum inhibitory concentration against Micrococcus luteus ATCC 4698; assay type: functional; how it was run: as §2
[19] = system: Micrococcus luteus; experiment: The in vitro antibacterial activity as minimum inhibitory concentration against Micrococcus luteus ATCC 9341; assay type: functional; how it was run: as §2
[20] = system: Providencia stuartii; experiment: The in vitro antibacterial activity as minimum inhibitory concentration against Providencia stuartii CMX 640; assay type: functional; how it was run: as §2
[21] = system: Pseudomonas aeruginosa; experiment: The in vitro antibacterial activity as minimum inhibitory concentration against Pseudomonas aeruginosa A5007; assay type: functional; how it was run: as §2
[22] = system: Pseudomonas aeruginosa; experiment: The in vitro antibacterial activity as minimum inhibitory concentration against Pseudomonas aeruginosa BMH10; assay type: functional; how it was run: as §2
[23] = system: Pseudomonas aeruginosa; experiment: The in vitro antibacterial activity as minimum inhibitory concentration against Pseudomonas aeruginosa K799/61; assay type: functional; how it was run: as §2
[24] = system: Pseudomonas aeruginosa; experiment: The in vitro antibacterial activity as minimum inhibitory concentration against Pseudomonas aeruginosa K799/WT; assay type: functional; how it was run: as §2
[25] = system: Pseudomonas aeruginosa; experiment: Median dose against Pseudomonas aeruginosa A5007 in mouse after peroral administration at a dose of 100xLD50 in TEST 1.; assay type: functional; settings: po; how it was run: as §3
[26] = system: Pseudomonas aeruginosa; experiment: Median dose against Pseudomonas aeruginosa A5007 in mouse after peroral administration at a dose of 100xLD50 in TEST 2.; assay type: functional; settings: po; how it was run: as §3
[27] = system: Pseudomonas aeruginosa; experiment: Median dose against Pseudomonas aeruginosa A5007 in mouse after subcutaneous administration at a dose of 100xLD50 in TEST 1.; assay type: functional; settings: sc; how it was run: as §3
[28] = system: Pseudomonas aeruginosa; experiment: Median dose against Pseudomonas aeruginosa A5007 in mouse after subcutaneous administration at a dose of 100xLD50 in TEST 2.; assay type: functional; settings: sc; how it was run: as §3
[29] = system: Burkholderia cepacia; experiment: The in vitro antibacterial activity as minimum inhibitory concentration against Pseudomonas cepacia 2961; assay type: functional; how it was run: as §2
[30] = system: Staphylococcus aureus; experiment: Median dose against Staphylococcus aureus NCTC 10649 in mouse after peroral administration at a dose of 100xLD50 in TEST 1.; assay type: functional; settings: po; how it was run: as §3
[31] = system: Staphylococcus aureus; experiment: Median dose against Staphylococcus aureus NCTC 10649 in mouse after peroral administration at a dose of 100xLD50 in TEST 2.; assay type: functional; settings: po; how it was run: as §3
[32] = system: Staphylococcus aureus; experiment: Median dose against Staphylococcus aureus NCTC 10649 in mouse after subcutaneous administration at a dose of 100xLD50 in TEST 2.; assay type: functional; settings: sc; how it was run: as §3
[33] = system: Staphylococcus aureus; experiment: Median dose against Staphylococcus aureus NCTC 10649 in mouse after subcutaneous administration at a dose of 100xLD50 in TEST 1.; assay type: functional; settings: sc; how it was run: as §3
[34] = system: Staphylococcus epidermidis; experiment: The in vitro antibacterial activity as minimum inhibitory concentration against Staphylococcus epidermidis 3519; assay type: functional
How it was run: (§4)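 Agar dilution: organisms grown overnight in BHI broth at 36 °C. Two-fold dilutions of a 2000 μg/mL stock were made in BHI agar, giving 200 to 0.005 μg/mL final. Plates were inoculated with about 10^4 organisms and incubated 18 h at 36 °C. MIC is the lowest concentration with no visible growth.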

[35] = system: Streptococcus pyogenes; experiment: The in vitro antibacterial activity as minimum inhibitory concentration against Streptococcus pyogenes 2548 INDUC; assay type: functional; how it was run: as §4
[36] = system: Streptococcus pyogenes; experiment: The in vitro antibacterial activity as minimum inhibitory concentration against Streptococcus pyogenes 930 Const; assay type: functional; how it was run: as §4
[37] = system: Streptococcus pyogenes; experiment: The in vitro antibacterial activity as minimum inhibitory concentration against Streptococcus pyogenes EES61; assay type: functional; how it was run: as §4
[38] = system: Streptococcus agalactiae; experiment: The in vitro antibacterial activity as minimum inhibitory concentration against Streptococcus agalactiae CMX 508; assay type: functional; how it was run: as §4
[39] = system: Staphylococcus aureus; experiment: The in vitro antibacterial activity as minimum inhibitory concentration against Staphylococcus aureus 45; assay type: functional; how it was run: as §2
[40] = system: Staphylococcus aureus; experiment: The in vitro antibacterial activity as minimum inhibitory concentration against Staphylococcus aureus 45 RAR2; assay type: functional; how it was run: as §2
[41] = system: Streptococcus pneumoniae; experiment: Median dose against Streptococcus pneumoniae 6303 in mouse after peroral administration at a dose of 100xLD50 in TEST 1.; assay type: functional; settings: po; how it was run: as §3
[42] = system: Streptococcus pneumoniae; experiment: Median dose against Streptococcus pneumoniae 6303 in mouse after subcutaneous administration at a dose of 100xLD50 in TEST 1.; assay type: functional; settings: sc; how it was run: as §3
[43] = system: Staphylococcus aureus; experiment: The in vitro antibacterial activity as minimum inhibitory concentration against Staphylococcus aureus A5177; assay type: functional; how it was run: as §4
[44] = system: Staphylococcus aureus; experiment: The in vitro antibacterial activity as minimum inhibitory concentration against Staphylococcus aureus ATCC 6538P; assay type: functional; how it was run: as §4
[45] = system: Staphylococcus aureus; experiment: The in vitro antibacterial activity as minimum inhibitory concentration against Staphylococcus aureus CMX 553; assay type: functional; how it was run: as §4
[46] = system: Streptococcus equinus; experiment: The in vitro antibacterial activity as minimum inhibitory concentration against Streptococcus bovis A5169; assay type: functional; how it was run: as §4
[47] = system: Escherichia coli; experiment: The in vitro antibacterial activity as minimum inhibitory concentration against Escherichia coli H-560; assay type: functional; how it was run: as §2
[48] = system: Acinetobacter; experiment: The in vitro antibacterial activity as minimum inhibitory concentration against Acinetobacter sp. CMX 669; assay type: functional; how it was run: as §2

SMILES: CN(C)CCCN1c2ccccc2Sc2ccc(Cl)cc21 [CHLORPROMAZINE]
- Mean activity counts [1]: 31

SMILES: CN[C@@H](C)Cc1ccccc1 [METHAMPHETAMINE]
- Mean activity counts [2]: 1462

SMILES: CCn1cc(C(=O)O)c(=O)c2cc3c(cc21)OCO3 [OXOLINIC ACID]
- Mean activity counts [3]: 972

SMILES: CC1CN(c2cc3c(cc2F)c(=O)c(C(=O)O)cn3-c2ccc(F)cc2F)CCN1 (stereo not drawn) [TEMAFLOXACIN]
- logD [4]: -0.29
- solubility [5]: 670 µg/mL (≈ 1610 µM)
- solubility [6]: 6500 µg/mL (≈ 15600 µM)
- MIC [7]: 0.78 µg/mL (≈ 1.87 µM)
- ED50 [8]: 5 mg/kg
- ED50 [9]: 0.5 mg/kg
- ED50 [10]: 0.6 mg/kg
- MIC [11]: 0.39 µg/mL (≈ 0.934 µM)
- MIC [12]: 0.05 µg/mL (≈ 0.12 µM)
- MIC [13]: 0.39 µg/mL (≈ 0.934 µM)
- MIC [14]: 0.005 µg/mL (≈ 0.012 µM)
- ED50 [15]: 3.7 mg/kg
- MIC [16]: 0.1 µg/mL (≈ 0.24 µM)
- MIC [17]: 0.05 µg/mL (≈ 0.12 µM)
- MIC [18]: 1.56 µg/mL (≈ 3.74 µM)
- MIC [19]: 3.1 µg/mL (≈ 7.43 µM)
- MIC [20]: 3.1 µg/mL (≈ 7.43 µM)
- MIC [21]: 0.39 µg/mL (≈ 0.934 µM)
- MIC [22]: 0.39 µg/mL (≈ 0.934 µM)
- MIC [23]: 0.05 µg/mL (≈ 0.12 µM)
- MIC [24]: 0.39 µg/mL (≈ 0.934 µM)
- ED50 [25]: 26.6 mg/kg
- ED50 [26]: 26.6 mg/kg
- ED50 [27]: 10.3 mg/kg
- ED50 [28]: 12.5 mg/kg
- MIC [29]: 12.5 µg/mL (≈ 29.9 µM)
- ED50 [30]: 6 mg/kg
- ED50 [31]: 3.2 mg/kg
- ED50 [32]: 1.3 mg/kg
- ED50 [33]: 1.5 mg/kg
- MIC [34]: 0.2 µg/mL (≈ 0.479 µM)
- MIC [35]: 0.39 µg/mL (≈ 0.934 µM)
- MIC [36]: 0.78 µg/mL (≈ 1.87 µM)
- MIC [37]: 0.39 µg/mL (≈ 0.934 µM)
- MIC [38]: 0.78 µg/mL (≈ 1.87 µM)
- MIC [39]: 0.2 µg/mL (≈ 0.479 µM)
- MIC [40]: 0.39 µg/mL (≈ 0.934 µM)
- ED50 [41]: 10.2 mg/kg
- ED50 [42]: 6.2 mg/kg
- MIC [43]: 0.2 µg/mL (≈ 0.479 µM)
- MIC [44]: 0.1 µg/mL (≈ 0.24 µM)
- MIC [45]: 0.2 µg/mL (≈ 0.479 µM)
- MIC [46]: 1.56 µg/mL (≈ 3.74 µM)
- MIC [47]: 0.05 µg/mL (≈ 0.12 µM)
- MIC [48]: 0.1 µg/mL (≈ 0.24 µM)

Source: ChEMBL document CHEMBL1125865, “Synthesis, antibacterial activities, and pharmacological properties of enantiomers of temafloxacin hydrochloride” (J Med Chem, 1991)
